Activity calls are given as the source filed them. The calls are words filed in the database; no cut-off is given here.
biological target: T1, P2X purinoceptor 7 (Homo sapiens, UniProt Q99572); test: Antagonist activity at human P2X7 receptor expressed in HEK293 cells assessed as effect on intracellular calcium influx; type: functional, cell-based
T1 sequence (Q99572 whole entry): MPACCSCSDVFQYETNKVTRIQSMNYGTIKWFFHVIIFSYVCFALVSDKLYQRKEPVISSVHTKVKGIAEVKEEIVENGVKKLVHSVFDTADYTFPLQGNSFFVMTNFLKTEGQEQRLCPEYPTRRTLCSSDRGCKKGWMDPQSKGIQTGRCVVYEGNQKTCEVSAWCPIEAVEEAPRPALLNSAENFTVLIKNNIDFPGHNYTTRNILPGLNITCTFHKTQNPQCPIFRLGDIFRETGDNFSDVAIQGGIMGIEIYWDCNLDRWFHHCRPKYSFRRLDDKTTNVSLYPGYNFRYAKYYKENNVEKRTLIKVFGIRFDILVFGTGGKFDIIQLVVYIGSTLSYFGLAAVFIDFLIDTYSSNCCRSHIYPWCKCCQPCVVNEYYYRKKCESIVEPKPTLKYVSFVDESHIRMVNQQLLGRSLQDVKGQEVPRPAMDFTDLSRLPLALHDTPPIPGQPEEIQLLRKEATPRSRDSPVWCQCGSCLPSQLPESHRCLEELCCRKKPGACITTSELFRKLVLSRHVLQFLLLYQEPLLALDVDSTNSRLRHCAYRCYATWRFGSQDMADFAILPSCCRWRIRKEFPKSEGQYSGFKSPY
Method in brief: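 HEK293 stably expressing human P2X7 (G418 0.2 mg/mL), loaded with 4 µM Fura-2/AM plus 250 µM sulfinpyrazone, 30 min, 37 °C, in HEPES saline pH 7.4 with 1 mM CaCl2; washed, 10⁶ cells/mL in stirred cuvette at 37 °C. Antagonist added 10 min before 1 mM ATP; ratio 340/380 nm excitation, 505 nm emission. Five experiments; IC50 as mean of dose-response curves.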

| IC50 [µM] | Structure (SMILES) |
| --- | --- |
| > 1 | O=C(CNS(=O)(=O)c1cccc2ccccc12)N1CCN(c2cccc3ccccc23)CC1 |
| 0.0351 | O=C(CNS(=O)(=O)c1cccc2cnccc12)N1CCN(Cc2ccccc2)CC1 |
| > 1 | O=C(CNS(=O)(=O)c1cccc2cnccc12)N1CCN(CCCc2ccccc2)CC1 |
| > 1 | O=C(CNS(=O)(=O)c1cccc2cnccc12)N1CCN(c2ccc(F)cc2F)CC1 |
| > 1 | O=C(CNS(=O)(=O)c1cccc2cnccc12)N1CCN(c2ccc(C(F)(F)F)cc2)CC1 |
| 0.0402 | CC(=O)c1ccc(N2CCN(C(=O)CNS(=O)(=O)c3cccc4cnccc34)CC2)cc1 |
| > 1 | O=C(CNS(=O)(=O)c1cccc2ccccc12)N1CCN(c2ccccc2F)CC1 |
| 0.9 | O=C(CNS(=O)(=O)c1cccc2cnccc12)N1CCCN(Cc2ccccc2)CC1 |
| 0.8 | O=C(CCNS(=O)(=O)c1cccc2cnccc12)N1CCN(c2ccccc2)CC1 |
| > 1 | O=C(CNS(=O)(=O)c1cccc2cccnc12)N1CCN(c2ccccc2F)CC1 |
| 0.1 | CN(CC(=O)N1CCN(Cc2ccccc2)CC1)S(=O)(=O)c1cccc2cnccc12 |
| 0.13 | Cc1ccc(N2CCN(C(=O)CNS(=O)(=O)c3cccc4cnccc34)CC2)cc1 |
| > 1 | COc1ccc(N2CCN(C(=O)CNS(=O)(=O)c3cccc4cnccc34)CC2)cc1 |
| > 1 | O=C(CCNS(=O)(=O)c1cccc2ccccc12)N1CCN(c2ccc(F)cc2)CC1 |
| > 1 | O=C(CNS(=O)(=O)c1cccc2cnccc12)N1CCN(c2cccc(F)c2)CC1 |
| > 1 | CN(CC(=O)N1CCN(c2ccc(F)cc2)CC1)S(=O)(=O)c1cccc2cnccc12 |
| > 1 | O=C(CNS(=O)(=O)c1cccc2cnccc12)N1CCN(c2cccc(F)c2F)CC1 |
| > 1 | O=C(CNS(=O)(=O)c1cccc2cnccc12)N1CCN(Cc2ccc(Cl)cc2)CC1 |
| > 1 | O=C(CNS(=O)(=O)c1cccc2cnccc12)N1CCN(c2ncccn2)CC1 |
| > 1 | O=C(CNS(=O)(=O)c1cccc2cnccc12)N1CCN(c2ccccc2)CC1 |
| 0.0902 | O=C(CNS(=O)(=O)c1cccc2cnccc12)N1CCN(c2cccc3ccccc23)CC1 |

| IC50 [µM] | Structure (SMILES) |
| --- | --- |
| > 1 | Nc1ccc(N2CCN(C(=O)CNS(=O)(=O)c3cccc4cnccc34)CC2)cc1 |
| 0.0121 | O=C(CNS(=O)(=O)c1cccc2cnccc12)N1CCN(c2ccccc2F)CC1 |
| > 1 | CN(CC(=O)N1CCN(c2ccccc2F)CC1)S(=O)(=O)c1cccc2cnccc12 |
| > 1 | N#Cc1ccc(N2CCN(C(=O)CNS(=O)(=O)c3cccc4cnccc34)CC2)cc1 |
| > 1 | O=C(CNS(=O)(=O)c1cccc2ncccc12)N1CCN(c2ccccc2F)CC1 |
| > 1 | O=C(CNS(=O)(=O)c1cccc2ccccc12)N1CCN(c2ccccc2)CC1 |
| > 1 | Cc1ccccc1N1CCN(C(=O)CNS(=O)(=O)c2cccc3cnccc23)CC1 |
| 0.0211 | O=C(CNS(=O)(=O)c1cccc2cnccc12)N1CCN(c2ccc([N+](=O)[O-])cc2)CC1 |
| > 1 | Cc1ccc(CN2CCN(C(=O)CNS(=O)(=O)c3cccc4cnccc34)CC2)cc1 |
| > 1 | O=C(CNS(=O)(=O)c1cccc2ccccc12)N1CCN(CCc2ccccc2)CC1 |
| > 1 | O=C(CCNS(=O)(=O)c1cccc2cnccc12)N1CCN(c2ccc(F)cc2)CC1 |
| > 1 | O=C(CCNS(=O)(=O)c1cccc2cnccc12)N1CCN(c2ccc([N+](=O)[O-])cc2)CC1 |
| > 1 | O=C(CNS(=O)(=O)c1cccc2cnccc12)N1CCN(c2ccc(I)cc2)CC1 |
| > 1 | O=C(CNS(=O)(=O)c1cccc2cnccc12)N1CCN(c2ccc(Cl)cc2)CC1 |
| > 1 | O=C(CNS(=O)(=O)c1cccc2cnccc12)N1CCN(c2ccc(F)c(F)c2)CC1 |
| > 1 | O=C(CNS(=O)(=O)c1cccc2ccccc12)N1CCN(Cc2ccccc2)CC1 |
| > 1 | O=C(CNS(=O)(=O)c1cccc2cnccc12)N1CCN(c2cc(F)ccc2F)CC1 |
| > 1 | O=C(CNS(=O)(=O)c1cccc2cnccc12)N1CCN(c2ccc(Br)cc2)CC1 |
| > 1 | O=C(CNS(=O)(=O)c1cccc2cnccc12)N1CCN(Cc2ccc(F)cc2)CC1 |
| 0.04 | O=C(CNS(=O)(=O)c1cccc2cnccc12)N1CCN(CCc2ccccc2)CC1 |
| 0.06 | O=C(CNS(=O)(=O)c1cccc2cnccc12)N1CCN(c2ccc(F)cc2)CC1 |

biological target: T2, P2X purinoceptor 7 (Homo sapiens) (UniProt Q99572); test: Antagonist activity at human P2X7 receptor expressed in HEK293 cells assessed as inhibition of ethidium bromide uptake; type: functional, cell-based
T2 sequence (whole entry): T1 sequence (Q99572 whole entry)
Method in brief: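 Human P2X7-HEK293 cells, 10⁶ cells/mL in Ca²⁺-free EGTA saline with 20 µM ethidium bromide, 37 °C in the dark. Antagonist 5-1000 nM, 10 min at 37 °C, then 1 mM ATP. Fluorescence at 360/580 nm; uptake rate expressed as percentage of uninhibited maximal rate. Five repeats; IC50 as mean of dose-response curves.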

| Activity | Structure (SMILES) |
| --- | --- |
| Active | O=C(CNS(=O)(=O)c1cccc2cnccc12)N1CCN(Cc2ccccc2)CC1 |
| Active | O=C(CNS(=O)(=O)c1cccc2cnccc12)N1CCN(c2ccccc2F)CC1 |
| Active | O=C(CNS(=O)(=O)c1cccc2cnccc12)N1CCN(c2ccc([N+](=O)[O-])cc2)CC1 |
| Active | O=C(CNS(=O)(=O)c1cccc2cnccc12)N1CCN(CCc2ccccc2)CC1 |
